The values that follow come from ChEMBL document CHEMBL4699573, “Design, Synthesis, and Pharmacological Evaluation of Analogues Derived from the PLEV Tetrapeptide as Protein-Protein Interaction Modulators of Voltage-Gated Sodium Channel 1.6” (J Med Chem, 2020).

Residues, ends and D or L forms follow the SMILES beside them. *: point of attachment. Adamantane1carbonyl = O=C(C12CC3CC(CC(C3)C1)C2)*; OtBu = CC(C)(C)O*

Data set [1] can be described thus: Modulation of recombinant human FGF141b (1 to 252 residues)-recombinant human Nav1.6 C-terminal tail (1763 to 1976 residues) protein-protein interaction expressed in HEK293 cells measured at 2 mins interval for 20 mins by split-luciferase complementation assay. The data set is classed as cell-based. In outline:
(§1)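 Double-stable HEK293 line expressing CLuc-FGF14 and CD4-Nav1.6-C-tail-NLuc, kept on G418 and puromycin. Cells seeded for 24 h, then given compound for 1 h in serum-free, phenol red-free DMEM/F12 with a final 0.5% DMSO: 50 μM for screening, 0.25–100 μM over eight concentrations for dose-response; n = 4. D-luciferin added and read every 2 min for 20 min at 37 °C. Peak luminescence expressed as percent of per-plate DMSO mean (n = 32). IC50 from four-parameter nonlinear fit. At least 3 experiments.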

Data set [2] has as its system HEK293. In words: Modulation of recombinant human FGF141b (1 to 252 residues)-recombinant human Nav1.6 C-terminal tail (1763 to 1976 residues) protein-protein interaction expressed in HEK293 cells measured at 2 mins interval for 20 mins by split-luciferase complementation assay relative to control. In kind it is cell-based. Particulars: filed as modulator, time min 2-20. In outline:
as §1

Data set [3] concerns the target T1, Fibroblast growth factor 14 (Homo sapiens) (UniProt Q92915).
T1 sequence (whole entry): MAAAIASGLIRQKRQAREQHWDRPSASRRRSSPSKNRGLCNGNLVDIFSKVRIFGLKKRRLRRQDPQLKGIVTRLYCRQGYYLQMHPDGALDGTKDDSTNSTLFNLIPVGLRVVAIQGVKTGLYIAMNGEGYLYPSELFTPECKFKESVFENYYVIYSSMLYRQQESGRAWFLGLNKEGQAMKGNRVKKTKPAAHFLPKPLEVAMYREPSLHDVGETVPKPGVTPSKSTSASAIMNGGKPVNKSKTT
In words: Binding affinity to human recombinant FGF14 expressed in Escherichia coli BL21 assessed as assessed as induction of protein denaturation by measuring change in melting temperature at 50 uM by fluorescent dye based thermal shift assay. Particulars: filed as modulator.

Data set [4] deals with T2, Fibroblast growth factor 14 (Homo sapiens, UniProt Q92915).
T2 sequence (Q92915 whole entry): T1 sequence (whole entry)
In words: Binding affinity to human recombinant FGF14 expressed in Escherichia coli BL21 assessed as dissociation constant by SPR analysis. In outline:
(§2)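 Biacore T100 runs with FGF14 (17,896 RU) or Nav1.6 C-tail (6,800 RU) amine-coupled on CM5 at pH 5.5. Compounds at 0.195–200 μM in PBS, 0.005% Tween-20, 2% DMSO; 50 μL/min at 25 °C. 120 s association, 150 s dissociation, DMSO calibration, blank subtraction. Rates from a Langmuir 1:1 fit; KD averages the kinetic and steady-state values. At least duplicate experiments.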
A general note: In SPR one partner is held on a chip, and binding of the other changes the refractive index at the surface.

Data set [5] deals with T1, Fibroblast growth factor 14 (Homo sapiens). In words: Binding affinity to human recombinant FGF14 expressed in Escherichia coli BL21 assessed as association rate constant by SPR analysis. The settings on record: filed as modulator. In outline:
as §2

In data set [6] the target is T3, Sodium channel protein type 8 subunit alpha (Homo sapiens, UniProt Q9UQD0). In words: Binding affinity to human recombinant Nav1.6 C-terminal domain expressed in Escherichia coli BL21 assessed as association rate constant by SPR analysis. The settings on record: filed as modulator. In outline: as §2
Data set [7] concerns the target T3, Sodium channel protein type 8 subunit alpha. In words: Modulation of recombinant human Nav1.6 C-terminal tail (1763 to 1976 residues) expressed in HEK293 cells assessed as peak current density at 10 uM incubated for 30 mins by whole cell patch clamp electrophysiology assay (reference value: -50.1 +/- 3.1 pA/pF). In kind it is cell-based. Particulars: filed as modulator. In outline: (§3)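 Stable HEK-Nav1.6 cells without FGF14, incubated at least 30 min in extracellular solution (mM: 140 NaCl, 3 KCl, 1 MgCl2, 1 CaCl2, 10 HEPES, 10 glucose, pH 7.3) with compound (10 or 30 μM) or 0.1% DMSO. Whole-cell recording with Cs-methanesulfonate/EGTA/NaCl/HEPES pipette solution, 70–80% compensation. Steps −100 to +60 mV; tau measured at −10 mV. Student's t-test.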
(In general: Patch clamp records ionic current or voltage across a cell membrane.)

Data set [8] has the same target. In words: Modulation of recombinant human Nav1.6 C-terminal tail (1763 to 1976 residues) expressed in HEK293 cells assessed as long-term inactivation at depolarization cycle 3 at 10 uM incubated for 30 mins by whole cell patch clamp electrophysiology assay (reference value: 0.76 +/- 0.05). The data set is classed as cell-based. Particulars: filed as modulator.
In data set [9] the target is T4, Fibroblast growth factor 14/SCN8A (Homo sapiens) (UniProt Q9UQD0+Q92915). In words: Modulation of recombinant human Nav1.6 C-terminal tail (1763 to 1976 residues)-FGF14 (64 to 252 residues) protein-protein interaction expressed in HEK293 cells assessed as peak current density at 10 uM incubated for 30 mins by whole cell patch clamp electrophysiology assay (reference value: -19.3 +/- 1.3). The data set is classed as cell-based. Summed up: (§4)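 HEK-Nav1.6 cells transiently transfected with FGF14 using Lipofectamine 2000, then exposed at least 30 min to 10 μM compound or 0.1% DMSO in the pH 7.3 HEPES extracellular solution. Whole-cell patch clamp with Cs-methanesulfonate internal solution, 70–80% capacitance and series-resistance compensation. Test steps from −100 to +60 mV. Student's t-test used.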

The target in data set [10] is T4, Fibroblast growth factor 14/SCN8A (Homo sapiens). In words: Modulation of recombinant human Nav1.6 C-terminal tail (1763 to 1976 residues)-FGF14 (64 to 252 residues) protein-protein interaction expressed in HEK293 cells assessed as half activation voltage at 10 uM incubated for 30 mins by cell patch clamp electrophysiology assay (reference value: -21.4 +/- 1 mv). In kind it is cell-based. Summed up: as §4

Data set [11] shares this target. In words: Modulation of recombinant human Nav1.6 C-terminal tail (1763 to 1976 residues)-FGF14 (64 to 252 residues) protein-protein interaction expressed in HEK293 cells assessed as steady state half inactivation voltage at 10 uM incubated for 30 mins by whole cell patch clamp electrophysiology assay (reference value: -55.1 +/- 2 mV). The data set is classed as cell-based. In outline:
as §4

Data set [12] has the same target. In words: Modulation of recombinant human Nav1.6 C-terminal tail (1763 to 1976 residues)-FGF14 (64 to 252 residues) protein-protein interaction expressed in HEK293 cells assessed as long-term inactivation at depolarization cycle 3 at 10 uM incubated for 30 mins by cell patch clamp electrophysiology assay (reference value: 0.99 +/- 0.04). The data set is classed as cell-based. Particulars: filed as modulator. Summed up: as §4

Data set [13] has the same target. In words: Modulation of recombinant human Nav1.6 C-terminal tail (1763 to 1976 residues) -FGF14 (64 to 252 residues) protein-protein interaction expressed in HEK293 cells assessed as long-term inactivation at depolarization cycle 4 at 10 uM incubated for 30 mins by cell patch clamp electrophysiology assay (reference value: 0.98 +/- 0.06). The data set is classed as cell-based. Particulars: filed as modulator.

Data set [14] has as its target T3, Sodium channel protein type 8 subunit alpha. In words: Modulation of recombinant human Nav1.6 C-terminal tail (1763 to 1976 residues) expressed in HEK293 cells assessed as peak current density at 30 uM incubated for 30 mins by whole cell patch clamp electrophysiology assay (reference value: -50.1 +/- 3.1 pA/pF). The data set is classed as cell-based. In outline: as §3

The subject of data set [15] is HEK293. In words: Cytotoxicity against HEK293 cells assessed as reduction in cell viability measured after 18 hrs by celltiter-blue assay. Particulars: human, hek293, 18 h. For orientation: Resazurin is reduced to fluorescent resorufin, in cell work by metabolically active cells.

T4 sequence (Q9UQD0 whole entry, looked up, one chain of several, the tested form may be a part): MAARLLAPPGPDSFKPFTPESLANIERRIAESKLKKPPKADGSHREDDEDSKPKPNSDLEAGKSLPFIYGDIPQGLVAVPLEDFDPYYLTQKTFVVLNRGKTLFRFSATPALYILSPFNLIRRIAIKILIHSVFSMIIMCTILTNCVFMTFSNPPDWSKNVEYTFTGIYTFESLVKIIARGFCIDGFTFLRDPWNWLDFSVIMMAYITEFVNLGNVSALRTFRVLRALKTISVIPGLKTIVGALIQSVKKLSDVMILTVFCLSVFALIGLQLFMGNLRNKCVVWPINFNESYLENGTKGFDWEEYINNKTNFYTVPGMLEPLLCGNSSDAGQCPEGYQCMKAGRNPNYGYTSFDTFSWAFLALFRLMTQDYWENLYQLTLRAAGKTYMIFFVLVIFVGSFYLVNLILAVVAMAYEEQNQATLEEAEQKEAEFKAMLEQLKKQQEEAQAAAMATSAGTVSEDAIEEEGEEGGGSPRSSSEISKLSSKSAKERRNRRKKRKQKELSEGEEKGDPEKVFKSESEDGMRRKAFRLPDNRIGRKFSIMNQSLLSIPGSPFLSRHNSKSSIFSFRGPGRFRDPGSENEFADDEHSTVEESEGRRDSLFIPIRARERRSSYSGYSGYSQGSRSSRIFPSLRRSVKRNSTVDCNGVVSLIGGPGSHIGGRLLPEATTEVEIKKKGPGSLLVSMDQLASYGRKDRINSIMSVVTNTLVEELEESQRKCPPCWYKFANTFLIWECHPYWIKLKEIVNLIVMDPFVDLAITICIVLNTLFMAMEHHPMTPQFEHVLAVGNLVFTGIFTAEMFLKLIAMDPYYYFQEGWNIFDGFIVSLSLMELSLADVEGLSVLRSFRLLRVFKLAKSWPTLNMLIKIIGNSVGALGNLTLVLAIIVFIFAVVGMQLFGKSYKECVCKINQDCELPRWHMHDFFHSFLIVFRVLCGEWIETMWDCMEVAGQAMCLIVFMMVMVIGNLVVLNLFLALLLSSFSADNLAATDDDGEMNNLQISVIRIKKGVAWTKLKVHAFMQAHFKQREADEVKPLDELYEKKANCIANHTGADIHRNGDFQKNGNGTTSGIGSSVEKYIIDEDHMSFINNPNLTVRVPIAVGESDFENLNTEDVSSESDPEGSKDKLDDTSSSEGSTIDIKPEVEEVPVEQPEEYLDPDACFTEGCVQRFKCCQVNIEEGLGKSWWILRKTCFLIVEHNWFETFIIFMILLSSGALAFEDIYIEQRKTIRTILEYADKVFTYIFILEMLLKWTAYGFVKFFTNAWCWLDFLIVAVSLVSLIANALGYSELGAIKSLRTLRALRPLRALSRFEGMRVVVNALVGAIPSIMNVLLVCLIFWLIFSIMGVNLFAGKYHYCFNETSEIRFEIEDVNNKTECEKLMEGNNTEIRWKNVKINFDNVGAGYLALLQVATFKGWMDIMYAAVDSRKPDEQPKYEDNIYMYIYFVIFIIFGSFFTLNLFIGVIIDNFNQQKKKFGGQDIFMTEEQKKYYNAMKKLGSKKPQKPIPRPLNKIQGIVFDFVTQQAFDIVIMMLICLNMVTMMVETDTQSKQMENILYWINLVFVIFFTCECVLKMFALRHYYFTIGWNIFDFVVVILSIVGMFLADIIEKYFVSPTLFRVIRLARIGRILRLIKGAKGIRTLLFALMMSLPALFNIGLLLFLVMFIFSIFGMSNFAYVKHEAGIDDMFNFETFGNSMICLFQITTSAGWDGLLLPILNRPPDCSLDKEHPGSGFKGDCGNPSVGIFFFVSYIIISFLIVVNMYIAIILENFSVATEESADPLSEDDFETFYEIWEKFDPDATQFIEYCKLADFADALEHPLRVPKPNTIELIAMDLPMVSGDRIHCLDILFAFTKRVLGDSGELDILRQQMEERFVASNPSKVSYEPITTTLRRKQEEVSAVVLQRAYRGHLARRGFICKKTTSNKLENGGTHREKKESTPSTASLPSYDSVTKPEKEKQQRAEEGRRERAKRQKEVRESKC
T3 sequence (Q9UQD0 whole entry, looked up, the tested form may be a part): as the sequence (Q9UQD0 whole entry, looked up, one chain of several, the tested form may be a part) above

As for `COC(=O)[C@@H](NC(=O)[C@H](CCC(=O)OC(C)(C)C)NC(=O)[C@H](CC(C)C)NC(=O)[C@@H]1CCCN1C(=O)C12CC3CC(CC(C3)C1)C2)C(C)C` (Adamantane1carbonyl-PLE(OtBu)V-OMe), the IC50 in [1] is 20.4 µM. Also, the Efficacy in the data set on HEK293 [2] stood at 96.1%. In data set [3], the ΔTm is -2.27 °C. In addition, the Kd in data set [4] was found to be 4.05 µM. Besides, the figures for the K in data set [5] and in data set [6] were 4.66 10^3/M/s and 6.23 10^4/M/s, respectively. Further, the Activity in [7] was -25.8 pA/pF; in data set [8], 0.76; in data set [9] it was -38.8 pA/pF; in [10], -21.6 mV; in data set [11], -65.6 mV; in data set [12] it was 0.81. Also, the Activity in [13] is 0.75; in data set [14], -17.9 pA/pF; in the data set with HEK293 [15], “Non-Toxic”.

Usually IC50 stands for the midpoint of a concentration-inhibition curve. One may read the ΔTm as the change in melting temperature against a reference sample. Broadly, the Kd is a measure of binding affinity in units of concentration.
